Series [1] in a line: Half life in human liver microsomes. Format: ADME, Microsome.
Series [2] addresses 3',5'-cyclic-AMP phosphodiesterase 4B (Homo sapiens, UniProt Q07343). Put plainly: Inhibition of PDE4B catalytic domain (unknown origin). An outline of the steps:
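Each IC50 is the mean of at least two independent determinations. Each curve had 10 half-log dilutions, centred near the 50% inhibition level, with each point run in duplicate.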

Series [3] concerns the target cGMP-dependent 3',5'-cyclic phosphodiesterase (Homo sapiens, UniProt O00408). Description: Inhibition of PDE2 catalytic domain (unknown origin).
The nature of series [4]: Half life in Sprague-Dawley rat at 1 mg/kg, iv. Format: ADME, organism-based. Set-up: dose 1 mg/kg, route intravenous. The settings on record: in vivo. An outline of the steps:
(§1)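 Male Sprague–Dawley rats, two animals per route. Dosing was either intravenous at 1 mg/kg or oral at 10 mg/kg. Pharmacokinetic parameters were derived from these dosings.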

Series [5] has as its system Rattus norvegicus. Put plainly: Analgesic activity in medial meniscal transection rat osteoarthritis pain model assessed as inhibition of change in hind paw weight distribution at 10 mg/kg, sc administered on day 28 post medial meniscal transection surgery measured after 1 hr relative to vehicle-treated control. Format: functional. Particulars: route subcutaneous. The gist of the method: (§2)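 The rats were assessed for hind paw weight distribution. On day 28 after surgery they received a single subcutaneous dose of compound or vehicle and were reassessed 1 and 3 h post dose. N = 6 rats per group, data as mean ± SEM. Significance was tested by one-way ANOVA with Dunnett's test against vehicle at the same time point, P < 0.05.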

Series [6] in a line: Tmax in Sprague-Dawley rat at 10 mg/kg, po. Format: ADME, organism-based. Set-up: dose 10 mg/kg, route oral. The settings on record: in vivo. An outline of the steps:
as §1

Series [7] is described as follows: AUC in Sprague-Dawley rat at 10 mg/kg, po. Format: ADME, organism-based. Set-up: dose 10 mg/kg, route oral. Particulars: plasma. An outline of the steps: as §1
Series [8] has as its system Rattus norvegicus. Put plainly: Analgesic activity in medial meniscal transection rat osteoarthritis pain model assessed as inhibition of change in hind paw weight distribution at 10 mg/kg, po administered on day 28 post medial meniscal transection surgery measured after 1 hr relative to vehicle-treated control. Format: functional.
Series [9] in a line: Volume of distribution at steady state in Sprague-Dawley rat at 1 mg/kg, iv and 10 mg/kg, po. Format: ADME, organism-based. The settings on record: in vivo, read-out: Vdss. An outline of the steps:
as §1

A short description of series [10]: Plasma concentration in medial meniscal transection rat osteoarthritis pain model at 10 mg/kg, sc administered on day 28 post medial meniscal transection surgery measured at 1 hr. Set-up: dose 10 mg/kg, route subcutaneous. Format: ADME, organism-based. An outline of the steps:
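Plasma was sampled 1 h after a single subcutaneous 10 mg/kg dose in the rat osteoarthritis pain model. Free concentration was derived using the rat plasma free fraction.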

A short description of series [11]: Half life in rat liver microsomes. Format: ADME, Microsome. On the technique in general: Liver microsomes are a subcellular fraction often used to study metabolism.
Series [12] is described as follows: Fraction unbound in plasma of medial meniscal transection rat osteoarthritis pain model at 10 mg/kg, sc administered on day 28 post medial meniscal transection surgery measured at 1 hr to 3 hrs. Format: ADME, organism-based. Set-up: dose 10 mg/kg, route subcutaneous.
Series [13] is described as follows: Clearance in Sprague-Dawley rat at 1 mg/kg, iv and 10 mg/kg, po. Format: ADME, organism-based. Particulars: in vivo. The gist of the method: as §1
Series [14] in a line: Fraction unbound in brain of medial meniscal transection rat osteoarthritis pain model at 10 mg/kg, sc administered on day 28 post medial meniscal transection surgery measured at 1 hr to 3 hrs. Format: ADME, organism-based. Set-up: dose 10 mg/kg, route subcutaneous.
The test system of the next series is Brain. Description: Total drug level in brain of medial meniscal transection rat osteoarthritis pain model at 10 mg/kg, sc administered on day 28 post medial meniscal transection surgery measured at 1 hr to 3 hrs. Particulars: read-out: Drug uptake, in vivo. Set-up: dose 10 mg/kg, route subcutaneous. Format: ADME, organism-based.
The nature of series [15]: Oral bioavailability in Sprague-Dawley rat at 10 mg/kg. Format: ADME, organism-based. Particulars: in vivo. An outline of the steps:
as §1

The test system of series [16] is Rattus norvegicus. Description: Analgesic activity in medial meniscal transection rat osteoarthritis pain model assessed as inhibition of change in hind paw weight distribution at 10 mg/kg, po administered on day 28 post medial meniscal transection surgery measured after 3 hrs relative to vehicle-treated control. Format: functional.
Series [17] has as its system Rattus norvegicus. Put plainly: Analgesic activity in medial meniscal transection rat osteoarthritis pain model assessed as inhibition of change in hind paw weight distribution at 10 mg/kg, sc administered on day 28 post medial meniscal transection surgery measured after 3 hrs relative to vehicle-treated control. Format: functional. The settings on record: route subcutaneous. The gist of the method:
as §2

Sequence of cGMP-dependent 3',5'-cyclic phosphodiesterase (O00408 whole entry, the tested form may be a part): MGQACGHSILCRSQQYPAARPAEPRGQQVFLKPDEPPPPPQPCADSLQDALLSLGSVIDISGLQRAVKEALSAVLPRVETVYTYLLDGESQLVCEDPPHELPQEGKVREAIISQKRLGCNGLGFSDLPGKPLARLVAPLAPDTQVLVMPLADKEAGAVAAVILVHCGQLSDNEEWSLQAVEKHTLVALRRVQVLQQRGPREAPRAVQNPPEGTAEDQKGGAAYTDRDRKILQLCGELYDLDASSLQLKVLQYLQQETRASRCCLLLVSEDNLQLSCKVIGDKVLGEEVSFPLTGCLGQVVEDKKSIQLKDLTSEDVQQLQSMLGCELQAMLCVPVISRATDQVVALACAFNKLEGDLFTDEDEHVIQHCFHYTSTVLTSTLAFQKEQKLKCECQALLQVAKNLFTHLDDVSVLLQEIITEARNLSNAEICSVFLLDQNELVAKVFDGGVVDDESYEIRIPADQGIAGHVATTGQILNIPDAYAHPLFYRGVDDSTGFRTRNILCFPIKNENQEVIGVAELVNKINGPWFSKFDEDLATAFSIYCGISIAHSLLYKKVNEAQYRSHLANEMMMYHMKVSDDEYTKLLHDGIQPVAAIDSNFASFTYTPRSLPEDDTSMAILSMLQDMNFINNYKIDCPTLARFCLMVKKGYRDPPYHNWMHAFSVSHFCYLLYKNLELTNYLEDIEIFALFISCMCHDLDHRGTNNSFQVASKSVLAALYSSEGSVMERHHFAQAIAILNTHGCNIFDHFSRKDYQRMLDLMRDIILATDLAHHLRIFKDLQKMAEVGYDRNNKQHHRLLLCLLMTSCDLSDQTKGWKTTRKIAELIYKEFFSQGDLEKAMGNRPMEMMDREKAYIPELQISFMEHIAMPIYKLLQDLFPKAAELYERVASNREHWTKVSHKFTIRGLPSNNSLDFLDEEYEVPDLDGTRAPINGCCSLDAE
Sequence of 3',5'-cyclic-AMP phosphodiesterase 4B (Q07343 whole entry, the tested form may be a part): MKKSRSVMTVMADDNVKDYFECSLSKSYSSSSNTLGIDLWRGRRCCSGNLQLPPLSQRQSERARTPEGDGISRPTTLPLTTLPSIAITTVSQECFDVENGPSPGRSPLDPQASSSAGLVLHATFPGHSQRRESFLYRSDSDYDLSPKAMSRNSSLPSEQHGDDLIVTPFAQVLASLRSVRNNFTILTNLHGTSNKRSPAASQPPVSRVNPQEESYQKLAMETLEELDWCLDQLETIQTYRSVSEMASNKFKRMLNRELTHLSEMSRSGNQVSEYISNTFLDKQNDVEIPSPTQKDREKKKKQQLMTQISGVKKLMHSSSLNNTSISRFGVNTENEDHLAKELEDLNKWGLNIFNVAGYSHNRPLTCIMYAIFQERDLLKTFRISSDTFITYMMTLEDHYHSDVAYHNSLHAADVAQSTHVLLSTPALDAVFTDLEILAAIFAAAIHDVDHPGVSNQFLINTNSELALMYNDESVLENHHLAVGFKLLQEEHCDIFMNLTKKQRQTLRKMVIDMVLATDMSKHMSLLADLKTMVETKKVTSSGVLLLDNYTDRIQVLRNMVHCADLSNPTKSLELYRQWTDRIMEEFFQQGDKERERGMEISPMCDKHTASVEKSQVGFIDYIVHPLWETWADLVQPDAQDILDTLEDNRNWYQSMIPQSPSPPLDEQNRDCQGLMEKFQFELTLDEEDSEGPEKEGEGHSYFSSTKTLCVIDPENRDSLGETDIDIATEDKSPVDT

As for `COc1ccc(C2=Nc3c(C(C)(C)C)nn(CCO)c3C(=O)NC2)cc1-c1cnc(N2CCCC2)nc1`, in series [1], the half-life came to 33 min. Also, the IC50 in series [2] turned out to be 410 nM; in series [3], 1.2 nM.

In turn, `COc1ccc(C2=Nc3c(C(C)(C)C)nn(CCCO)c3C(=O)NC2)cc1-c1ccccc1SC` returned a half-life in series [1] of 51 min. Further, the concentration for half-maximal inhibition (IC50) in series [2] came to 100000 nM; in series [3] it was 505 nM.

In the case of `COc1ccc(C2=Nc3c(C(C)(C)C)nn(CCCO)c3C(=O)NC2)cc1-c1ccc(F)cc1F`, the half-life in [1] was 120 min. In addition, the IC50 turned out to be 100000 nM in series [2] and 483 nM in series [3].

In turn, `COc1ccc(C2=Nc3c(C(C)(C)C)nn(CCO)c3C(=O)NC2)cc1-c1cnc(N2CCCCC2)nc1` returned a half-life in series [1] of 18 min. Also, the values for the IC50 in series [2] and in series [3] were 353 nM and 2.5 nM, respectively.

In series [1], `COc1ccc(C2=Nc3c(C(C)(C)C)nn(CCCO)c3C(=O)NC2)cc1-c1cnc(N(C)C)cc1C` had a half-life of 42 min. The concentration for half-maximal inhibition (IC50) is 5660 nM in series [2] and 18 nM in series [3].

Regarding `COc1ccccc1-c1cc(C2=Nc3c(C(C)(C)C)nn(CCCO)c3C(=O)NC2)ccc1OC`, the half-life in series [1] came out at 82 min. Moreover, the results for the IC50 in [2] and in series [3] were 2070 nM and 156 nM, respectively.

The compound `COc1ccc(C2=Nc3c(C(C)(C)C)nn(CCO)c3C(=O)NC2)cc1-c1cnn(C)c1` displayed a half-life in series [1] of 59 min. In addition, the IC50 in series [2] came out at 110 nM; in series [3], 6.8 nM.

In series [1], `COc1ccc(C2=Nc3c(C(C)(C)C)nn(CCO)c3C(=O)NC2)cc1-c1cnc(N(C)C)nc1` registered a half-life of 36 min. Besides, the figures for the IC50 in [2] and in series [3] were 695 nM and 2.5 nM, respectively.

As to `COc1ccc(C2=Nc3c(C(C)(C)C)nn(CCO)c3C(=O)NC2)cc1-c1cnc(N2CCOCC2)nc1`, in series [1], the half-life came to 39 min. Further, the IC50 in series [2] came out at 265 nM; in series [3] it was 1.4 nM.

The compound `COc1ccc(C2=Nc3c(C(C)(C)C)nn(CCCO)c3C(=O)NC2)cc1-c1ccc(C(=O)O)cc1` returned a half-life in [1] of 120 min. In addition, the IC50 in [2] came to 27000 nM; in series [3], 40 nM.

Consider `COc1ncc(-c2cc(C3=Nc4c(C(C)(C)C)nn(CCO)c4C(=O)NC3)ccc2OC)cn1`, for which the half-life in [1] is 34 min; in series [4], 90 min; in series [11] it was more than 60 min. Also, the results for the inhibition in vivo at 10 mg/kg in the series on Rattus norvegicus [5] and in the series on Rattus norvegicus [8] were 79% and 44%, respectively. The Tmax in [6] is 180 min. In series [7], this compound registered an area under the curve (AUC) of 4530 ng·h/mL. In addition, the Vd in [9] turned out to be 3.02 L/kg. For the same compound, the concentration at 1 h in series [10] is 2500 nM. This compound came in with an IC50 in [2] of 562 nM. In addition, the fraction unbound turned out to be 0.032 in series [12] and 0.009 in series [14]. In series [13], this compound registered a clearance of 27 mL/min/kg. In addition, the concentration in the series on Brain came out at 475 nM. The compound also gave a bioavailability in series [15] of 78%.

Take `COc1ccc(-c2cc(C3=Nc4c(C(C)(C)C)nn(CCCO)c4C(=O)NC3)ccc2OC)c(OC)c1`: the half-life in series [1] was 120 min. For the same compound, the IC50 was 100000 nM in series [2] and 14 nM in series [3].

For `COc1ccc(-c2cc(C3=Nc4c(C(C)(C)C)nn(CCCO)c4C(=O)NC3)ccc2OC)cn1`, in series [1], the half-life came out at 120 min. Further, the IC50 in series [2] is 6190 nM; in series [3] it was 70 nM.

Consider `COc1ncc(-c2cc(C3=Nc4c(C(C)(C)C)nn(CCO)c4C(=O)NC3)ccc2OC)c(OC)n1`, for which the half-life in series [1] is 36 min. Besides, the IC50 was 138 nM in series [2] and 9.3 nM in [3].

In the case of `COc1ccc(-c2cc(C3=Nc4c(C(C)(C)C)nn(CCO)c4C(=O)NC3)ccc2OC)c(OC)c1`, the half-life in [1] worked out at 43 min. Also, the IC50 was found to be 741 nM in series [2] and 3.4 nM in series [3].

In the case of `CCC(C)(C)c1nn(CCO)c2c1N=C(c1ccc(-n3ccnc3C)cc1)CNC2=O`, the half-life in series [1] came to 6.9 min.

In the case of `COc1ccc(C2=Nc3c(C(C)(C)C)nn(CCCO)c3C(=O)NC2)cc1-c1cnn(C)c1`, the half-life in [1] is 120 min; in series [4], 43.8 min. For the same compound, the time of peak concentration (Tmax) in series [6] is 30 min. Besides, the AUC in series [7] amounted to 1160 ng·h/mL. In series [9], the Vd amounted to 2 L/kg. The values for the IC50 in series [2] and in series [3] were 6740 nM and 36 nM, respectively. Further, in series [13], the clearance was found to be 43 mL/min/kg. In series [15], this compound had a bioavailability of 31%.

In series [4], `CCC(CC)c1nn(CCO)c2c1N=C(c1ccc(-n3ccnc3C)cc1)CNC2=O` showed a half-life of 31.8 min. In addition, the Tmax in series [6] was determined as 135 min. In series [7], the exposure (AUC) is 1660 ng·h/mL. Moreover, in [9], the Vd was 1.1 L/kg. The compound also registered a clearance in series [13] of 70 mL/min/kg. This compound also gave a bioavailability in series [15] of 75%.

Compound `COc1ccc(OC)c(-c2cc(C3=Nc4c(C(C)(C)C)nn(CCCO)c4C(=O)NC3)ccc2OC)c1` came in with a half-life in [1] of 61 min. Also, the IC50 in [2] turned out to be 8110 nM; in series [3], 46 nM.

In turn, `COc1ncc(-c2cc(C3=Nc4c(C(C)(C)C)nn(CCCO)c4C(=O)NC3)ccc2OC)c(OC)n1` had a half-life in [1] of 120 min. Moreover, the half-inhibitory concentration (IC50) in [2] was 1920 nM; in series [3] it was 7 nM.

On to `COc1ccc(C2=Nc3c(C(C)(C)C)nn(CCCO)c3C(=O)NC2)cc1-c1ccccc1F`, for which, in series [1], the half-life was 48 min. The IC50 was determined as 8160 nM in [2] and 586 nM in [3].

Consider `COc1ccc(-c2cc(C3=Nc4c(C(C)(C)C)nn(CCO)c4C(=O)NC3)ccc2OC)c(OC)n1`, for which the half-life in [1] was 57 min. In addition, the IC50 was 418 nM in series [2] and 1.8 nM in series [3].

Compound `COc1ccc(C2=Nc3c(C(C)(C)C)nn(CCO)c3C(=O)NC2)cc1-c1cnc(N(C)C)cc1C` gave a half-life in series [1] of 74 min. Besides, the IC50 in series [2] came out at 534 nM; in series [3], 1.3 nM.

`CS(=O)(=O)c1ccc(C2=C(c3ccccc3)C(=O)OC2)cc1` [ROFECOXIB]: the inhibition in vivo at 10 mg/kg is 79% with Rattus norvegicus [16] and 100% in the series with Rattus norvegicus [17].

As a reminder, the half-life is how long it takes for the measured level to halve. For orientation: IC50 means the point on the concentration scale where inhibition reaches its midpoint. Read a high IC50 as lower potency. Broadly, the inhibition in vivo is the relative decrease from the control value, in per cent. One may read the Tmax as the time from dosing to the highest level. The term AUC denotes the area under the concentration-time curve, a measure of exposure. For orientation: fraction unbound means the share of the substance not bound to proteins or other matrix. What is called bioavailability is dose-corrected exposure relative to a reference, in per cent. The low end stands for poor availability, the high end for good availability.

The values above are taken from ChEMBL document CHEMBL2385057 (Bioorg Med Chem Lett, 2013).
